Values after ≈ are worked out from the molar mass of the structure shown. Active and inactive are the calls of the source. No cut-off for these calls is given here.
Key:
[1] = test system: Aspergillus fumigatus; assay: Potency index, ratio of fluconazole MIC to compound MIC for antifungal activity against Aspergillus fumigatus; type: functional
[2] = test system: Pseudomonas aeruginosa; assay: Antibacterial activity against Pseudomonas aeruginosa ATCC 27853 after 24 hrs by microbroth dilution method; type: functional; details: ATCC 27853, 24 h
How it was run: (§1)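 Tested by CLSI-standard broth microdilution against a panel of eleven bacterial strains, Gram-positive and Gram-negative, including MRSA.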

[3] = test system: Aspergillus fumigatus; assay: Antifungal activity against Aspergillus fumigatus after 24 hrs by microbroth dilution method; type: functional
[4] = test system: Staphylococcus aureus; assay: Antibacterial activity against methicillin resistant Staphylococcus aureus after 24 hrs by microbroth dilution method; type: functional; how it was run: as §1
[5] = test system: Pseudomonas aeruginosa; assay: Antibacterial activity against Pseudomonas aeruginosa after 24 hrs by microbroth dilution method; type: functional; how it was run: as §1
[6] = test system: Escherichia coli; assay: Antibacterial activity against Escherichia coli after 24 hrs by microbroth dilution method; type: functional; how it was run: as §1
[7] = test system: Staphylococcus aureus; assay: Antibacterial activity against Staphylococcus aureus ATCC 29213 after 24 hrs by microbroth dilution method; type: functional; details: ATCC 29213, 24 h; how it was run: as §1
[8] = test system: Klebsiella pneumoniae; assay: Antibacterial activity against Klebsiella pneumoniae after 24 hrs by microbroth dilution method; type: functional; how it was run: as §1
[9] = test system: Staphylococcus aureus; assay: Antibacterial activity against Staphylococcus aureus after 24 hrs by microbroth dilution method; type: functional; how it was run: as §1
[10] = test system: Staphylococcus aureus; assay: Antibacterial activity against Staphylococcus aureus ATCC 25923 after 24 hrs by microbroth dilution method; type: functional; details: ATCC 25923, 24 h; how it was run: as §1
[11] = test system: Enterococcus faecalis; assay: Antibacterial activity against Enterococcus faecalis after 24 hrs by microbroth dilution method; type: functional; how it was run: as §1
[12] = test system: Acinetobacter baumannii; assay: Antibacterial activity against Acinetobacter baumannii after 24 hrs by microbroth dilution method; type: functional; how it was run: as §1
[13] = test system: Escherichia coli; assay: Antibacterial activity against Escherichia coli ATCC 25922 after 24 hrs by microbroth dilution method; type: functional; details: ATCC 25922, 24 h; how it was run: as §1
[14] = test system: Candida albicans; assay: Antifungal activity against Candida albicans ATCC 90023 after 24 hrs by microbroth dilution method; type: functional; details: ATCC 90023, 24 h
[15] = test system: DNA; assay: Binding affinity to methicillin resistant Staphylococcus aureus DNA assessed as hypochromic effect up to 3.5 x 10^-5mol/L by absorption spectra analysis; type: nucleic-acid assay
[16] = test system: Cell membrane; assay: Binding affinity to methicillin resistant Staphylococcus aureus cell membrane assessed as induction of membrane permeabilization at 12 times MIC measured for 10 to 70 mins by propidium iodide dye based fluorescence assay
How it was run: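 MRSA cultured 12 h at 37 °C, centrifuged, washed and resuspended in 5 mM glucose/5 mM HEPES (1:1). Compound (12 × MIC) added to cuvette with cells and propidium iodide. PI uptake followed as fluorescence increase (ex 535 nm, em 617 nm).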

[17] = test system: Staphylococcus aureus; assay: Bactericidal activity against methicillin resistant Staphylococcus aureus assessed as reduction in bacterial load at 6 times MIC up to 1 hr by time kill assay; type: functional
How it was run: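 MRSA grown 6 h at 37 °C and diluted to about 1.8 × 10^5 CFU/mL. Compound added at MIC and 6 × MIC, then incubated at 37 °C. Samples taken at 0, 30, 60, 90, 120, 240, 360 and 420 min, diluted 10-fold serially in 0.9% saline, plated on agar and counted after 24 h at 37 °C.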

[18] = test system: DNA; assay: Binding affinity to methicillin resistant Staphylococcus aureus DNA by absorption spectra analysis; type: nucleic-acid assay
[19] = Cytotoxicity against mouse L929 cells assessed as cell viability up to 128 ug/ml after 48 hrs by MTT assay relative to control; type: cell-based; details: read-out: Activity
How it was run: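 Mouse fibroblast L929 cells grown in DMEM with 10% serum and 1% penicillin/streptomycin at 37 °C, 5% CO2, seeded and cultured 24 h. Compound diluted in medium and tested in triplicate at 0, 4, 8, 16, 32, 64, 128, 256 and 512 μg/mL for 48 h. MTT in PBS added for 3–4 h, formazan dissolved in DMSO, absorbance read at 570 nm (also stated 490 nm).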

[20] = test system: DNA; assay: Inhibition of neutral red dye binding to methicillin resistant Staphylococcus aureus DNA up to 3.5 x 10^-5mol/L by UV-Visible absorption spectra analysis; type: nucleic-acid assay
How it was run: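 MRSA genomic DNA with A260/A280 > 1.8 in Tris-HCl buffer pH 7.4, combined with aqueous neutral red dye stock. Competitive displacement followed by UV-vis absorption spectroscopy.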

[21] = test system: Staphylococcus aureus; assay: Antibacterial activity against methicillin resistant Staphylococcus aureus after 16 serial passages measured after 12 hrs by microbroth dilution method; type: functional, organism-based
How it was run: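 MRSA standard strain passaged serially with compound. Each passage starts from the bacteria grown at sub-MIC (0.5 × MIC), and the MIC is redetermined by the broth microdilution method at every passage.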

| Compound | Ratio [1] | MIC [2] | MIC [3] | MIC [4] | MIC [5] | MIC [6] | MIC [7] | MIC [8] | MIC [9] | MIC [10] | MIC [11] | MIC [12] | MIC [13] | also measured |
| --- | --- | --- | --- | --- | --- | --- | --- | --- | --- | --- | --- | --- | --- | --- |
| O=P(O)(O)C(Nc1ncccn1)c1ccc(F)cc1 (centres undefined) | 16 | 128 µg/mL (≈ 452 µM) | > 16 µg/mL | 128 µg/mL (≈ 452 µM) | 256 µg/mL (≈ 904 µM) | 256 µg/mL (≈ 904 µM) | 256 µg/mL (≈ 904 µM) | 256 µg/mL (≈ 904 µM) | 256 µg/mL (≈ 904 µM) | 128 µg/mL (≈ 452 µM) | 256 µg/mL (≈ 904 µM) | 256 µg/mL (≈ 904 µM) | 128 µg/mL (≈ 452 µM) |  |
| CCOP(=O)(OCC)C(Nc1ncccn1)c1ccc2c(c1)c1cc(C=O)ccc1n2CC (centres undefined) | 16 | 256 µg/mL (≈ 549 µM) | > 16 µg/mL | 128 µg/mL (≈ 274 µM) | 256 µg/mL (≈ 549 µM) | 512 µg/mL (≈ 1100 µM) | 256 µg/mL (≈ 549 µM) | 256 µg/mL (≈ 549 µM) | 256 µg/mL (≈ 549 µM) | 256 µg/mL (≈ 549 µM) | 16 µg/mL (≈ 34.3 µM) | 128 µg/mL (≈ 274 µM) | 256 µg/mL (≈ 549 µM) |  |
| CCOP(=O)(OCC)C(Nc1ncccn1)c1ccc(Cl)cc1Cl (centres undefined) | 16 | 8 µg/mL (≈ 20.5 µM) | > 16 µg/mL | 8 µg/mL (≈ 20.5 µM) | 64 µg/mL (≈ 164 µM) | 256 µg/mL (≈ 656 µM) | 64 µg/mL (≈ 164 µM) | 64 µg/mL (≈ 164 µM) | 64 µg/mL (≈ 164 µM) | 8 µg/mL (≈ 20.5 µM) | 32 µg/mL (≈ 82 µM) | 64 µg/mL (≈ 164 µM) | 16 µg/mL (≈ 41 µM) | MIC [14]: 8 µg/mL (≈ 20.5 µM) |
| Cc1ccc(C(Nc2ncccn2)P(=O)(O)O)cc1 (centres undefined) | 16 | 256 µg/mL (≈ 917 µM) | > 16 µg/mL | 256 µg/mL (≈ 917 µM) | 128 µg/mL (≈ 458 µM) | 128 µg/mL (≈ 458 µM) | 256 µg/mL (≈ 917 µM) | 128 µg/mL (≈ 458 µM) | 256 µg/mL (≈ 917 µM) | 128 µg/mL (≈ 458 µM) | 256 µg/mL (≈ 917 µM) | 256 µg/mL (≈ 917 µM) | 256 µg/mL (≈ 917 µM) |  |
| CCCCCn1c(CCCC)nc(Cl)c1C(Nc1ncccn1)P(=O)(OCC)OCC (centres undefined) | 16 | 64 µg/mL (≈ 136 µM) | > 16 µg/mL | 4 µg/mL (≈ 8.48 µM) | 64 µg/mL (≈ 136 µM) | 128 µg/mL (≈ 271 µM) | 64 µg/mL (≈ 136 µM) | 8 µg/mL (≈ 17 µM) | 64 µg/mL (≈ 136 µM) | 32 µg/mL (≈ 67.8 µM) | 8 µg/mL (≈ 17 µM) | 32 µg/mL (≈ 67.8 µM) | 16 µg/mL (≈ 33.9 µM) | Activity [15]: Active; Activity [16]: Active; Activity [17]: >3 deltalog10CFU/ml; K [18]: 6.84 ×10³ L/mol; viability at 48 h [19]: ≤ 80%; inhibition [20]: Active; Activity [21]: Active |
| CCOP(=O)(OCC)C(Nc1ncccn1)c1ccc2oc(=O)ccc2c1 (centres undefined) | 16 | 512 µg/mL (≈ 1320 µM) | > 16 µg/mL | 256 µg/mL (≈ 658 µM) | 64 µg/mL (≈ 164 µM) | 512 µg/mL (≈ 1320 µM) | 128 µg/mL (≈ 329 µM) | 512 µg/mL (≈ 1320 µM) | 128 µg/mL (≈ 329 µM) | 64 µg/mL (≈ 164 µM) | 512 µg/mL (≈ 1320 µM) | 64 µg/mL (≈ 164 µM) | 256 µg/mL (≈ 658 µM) |  |
| O=[N+]([O-])c1ccc(C(Nc2ncccn2)P(=O)(O)O)cc1 (centres undefined) | 16 | 256 µg/mL (≈ 825 µM) | > 16 µg/mL | 128 µg/mL (≈ 413 µM) | 128 µg/mL (≈ 413 µM) | 128 µg/mL (≈ 413 µM) | 128 µg/mL (≈ 413 µM) | 256 µg/mL (≈ 825 µM) | 128 µg/mL (≈ 413 µM) | 128 µg/mL (≈ 413 µM) | 128 µg/mL (≈ 413 µM) | 256 µg/mL (≈ 825 µM) | 128 µg/mL (≈ 413 µM) |  |
| OC(Cn1cncn1)(Cn1cncn1)c1ccc(F)cc1F [FLUCONAZOLE] |  |  | > 16 µg/mL |  |  |  |  |  |  |  |  |  |  |  |
| CCOP(=O)(OCC)C(Nc1ncccn1)c1ccc(OC)cc1 (centres undefined) | 16 | 4 µg/mL (≈ 11.4 µM) | > 16 µg/mL | 256 µg/mL (≈ 729 µM) | 128 µg/mL (≈ 364 µM) | 256 µg/mL (≈ 729 µM) | 256 µg/mL (≈ 729 µM) | 256 µg/mL (≈ 729 µM) | 256 µg/mL (≈ 729 µM) | 64 µg/mL (≈ 182 µM) | 64 µg/mL (≈ 182 µM) | 128 µg/mL (≈ 364 µM) | 256 µg/mL (≈ 729 µM) |  |
| CCn1cc(C(=O)O)c(=O)c2cc(F)c(N3CCNCC3)cc21 [NORFLOXACIN] |  | 0.5 µg/mL (≈ 1.57 µM) |  | 8 µg/mL (≈ 25.1 µM) | 2 µg/mL (≈ 6.26 µM) | 16 µg/mL (≈ 50.1 µM) | 2 µg/mL (≈ 6.26 µM) | 4 µg/mL (≈ 12.5 µM) | 0.5 µg/mL (≈ 1.57 µM) | 1 µg/mL (≈ 3.13 µM) | 4 µg/mL (≈ 12.5 µM) | 8 µg/mL (≈ 25.1 µM) | 8 µg/mL (≈ 25.1 µM) |  |

From ChEMBL document CHEMBL4257553, “Novel organophosphorus aminopyrimidines as unique structural DNA-targeting membrane active inhibitors towards drug-resistant methicillin-resistant Staphylococcus aureus” (Medchemcomm, 2018)
